Assay results as given in ChEMBL document CHEMBL4823291, “Discovery of 5,6,7,8-tetrahydropyrido[3,4-d]pyrimidine derivatives as novel selective Axl inhibitors” (Bioorg Med Chem Lett, 2021).
Values after ≈ are worked out from the molar mass of the structure shown.

Experiments:
BaF3 = assay: Ratio of IC50 for Mer in mouse BaF3 cells to IC50 for Axl in mouse BaF3 cells; assay type: cell-based
[1] = target: T1, Tyrosine-protein kinase receptor UFO (Homo sapiens, UniProt P30530); assay: Inhibition of Axl (unknown origin) by cell free assay
T1 sequence (P30530 whole entry): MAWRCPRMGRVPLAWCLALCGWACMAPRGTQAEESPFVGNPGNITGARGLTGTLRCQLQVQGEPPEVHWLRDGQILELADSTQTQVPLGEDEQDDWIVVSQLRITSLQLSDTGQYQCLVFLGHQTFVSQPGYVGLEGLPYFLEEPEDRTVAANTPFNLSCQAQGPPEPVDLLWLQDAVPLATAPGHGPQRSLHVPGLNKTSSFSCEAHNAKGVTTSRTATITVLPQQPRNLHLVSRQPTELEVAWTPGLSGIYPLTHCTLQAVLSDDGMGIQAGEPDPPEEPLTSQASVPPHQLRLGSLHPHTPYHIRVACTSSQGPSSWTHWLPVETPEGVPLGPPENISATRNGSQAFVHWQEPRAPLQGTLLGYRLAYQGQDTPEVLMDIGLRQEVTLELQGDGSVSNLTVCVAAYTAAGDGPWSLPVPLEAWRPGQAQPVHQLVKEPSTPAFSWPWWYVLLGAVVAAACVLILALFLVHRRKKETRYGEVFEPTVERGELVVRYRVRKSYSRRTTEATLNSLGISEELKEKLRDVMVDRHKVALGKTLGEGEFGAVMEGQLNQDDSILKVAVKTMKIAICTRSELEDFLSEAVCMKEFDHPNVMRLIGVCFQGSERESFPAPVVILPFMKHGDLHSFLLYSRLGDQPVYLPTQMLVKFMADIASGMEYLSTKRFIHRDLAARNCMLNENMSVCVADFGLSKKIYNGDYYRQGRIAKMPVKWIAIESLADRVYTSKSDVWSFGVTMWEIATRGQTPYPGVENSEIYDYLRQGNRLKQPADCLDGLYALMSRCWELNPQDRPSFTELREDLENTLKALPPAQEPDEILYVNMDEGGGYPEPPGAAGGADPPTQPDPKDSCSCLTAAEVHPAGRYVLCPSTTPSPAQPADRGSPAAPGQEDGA

[2] = Solubility in PBS; assay type: physicochemical
How it was run: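 Solubility measured in Dulbecco's phosphate-buffered saline.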

[3] = Cmax in CAnN.Cg-Foxnlnu/CrlCrlj mouse plasma at 100 mg/kg, po single dose measured up to 24 hrs by liquid chromatography tandem mass spectrometry; assay type: ADME, organism-based; parameters: route oral, dose 100 mg/kg, time <=24

## Cc1ccc(-n2c(=O)c(C(=O)Nc3ccc(Oc4ncnc5c4CCN(CC4CCN(C)CC4)C5)c(F)c3)cn(C3CCCC3)c2=O)nc1
BaF3
  Ratio IC50: 6.4
[1]
  IC50: 5.2 nM
[2]
  solubility: 83 µM (≈ 55.5 µg/mL)
[3]
  Cmax: 10900 ng/mL
